S100A4 inh HTS: S100A4-myosin IIA interaction inhibition | S100A4/TAMRA-MyoIIA peptide fluorescence polarization | inhibition, % at 10.7 µM | hit rate 0.14% among 360,000;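 active = mean inhibition of at least 70% across replicates, with every replicate also reaching that level; inconclusive = mean inhibition reaches 70% but some replicates fall short; inactive = mean inhibition below 70%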
Target sequence (P26447 whole entry, looked up): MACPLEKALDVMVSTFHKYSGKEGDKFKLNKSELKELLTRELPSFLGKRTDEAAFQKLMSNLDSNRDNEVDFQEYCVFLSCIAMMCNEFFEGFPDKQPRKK
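assay system = human S100A4 monomer with TAMRA-labelled myosin IIA peptide | also added = labelled myosin peptide probe, 5 nM | incubation = 5 min between mix addition and reading | control set = DMSO and TFP controls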
PfHsp90 yeast 2: growth inhibition of yeast expressing Plasmodium Hsp90; S. cerevisiae expressing PfHsp90, BacTiter-Glo ATP, 48 h; yeast lacking PDR1 and PDR3 efflux regulators; inhibition, % at 9.4 µM; hit rate 0.32% among 310,000; AID 504621;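 active = every replicate shows inhibition above about 80%, whatever the replicate mean, limit read from the data; inconclusive = mean inhibition reaches the set limit but some replicate falls short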
AF4-AF9 inh: inhibitors of human MLL-AF4/AF9 interaction. AID 651704. inhibition, % at 10 µM. hit rate 0.47% among 350,000. P42568. AlphaScreen, biotin-AF4 peptide binding to FLAG-AF9;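 active = every replicate reaching a set inhibition limit, whatever the replicate mean, cut at about 25% in these data; inconclusive = mean inhibition reaches that limit but some replicates miss it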
Target sequence (P42568 whole entry, looked up): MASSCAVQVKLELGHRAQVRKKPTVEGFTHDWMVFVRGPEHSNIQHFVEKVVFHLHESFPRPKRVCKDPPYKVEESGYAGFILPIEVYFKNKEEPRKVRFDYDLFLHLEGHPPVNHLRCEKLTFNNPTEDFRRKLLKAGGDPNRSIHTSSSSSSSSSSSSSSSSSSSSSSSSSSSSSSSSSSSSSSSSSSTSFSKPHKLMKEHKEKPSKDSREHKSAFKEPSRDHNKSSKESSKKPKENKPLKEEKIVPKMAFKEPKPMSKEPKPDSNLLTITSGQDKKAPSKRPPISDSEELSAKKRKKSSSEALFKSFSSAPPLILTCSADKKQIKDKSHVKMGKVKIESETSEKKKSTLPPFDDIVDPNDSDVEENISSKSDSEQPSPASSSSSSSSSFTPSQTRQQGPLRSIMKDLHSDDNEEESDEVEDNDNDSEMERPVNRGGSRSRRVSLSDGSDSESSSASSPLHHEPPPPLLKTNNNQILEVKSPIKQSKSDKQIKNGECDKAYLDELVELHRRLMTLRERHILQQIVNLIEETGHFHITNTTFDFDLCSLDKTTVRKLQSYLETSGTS
Ecoli rRNA inh: inhibitors of bacterial rRNA selective over humanized ribosomes; E. coli WT GFP vs humanized-ribosome RFP mutants, fluorescence, 24 h; hits give low values; DMSO median 0, no signal -100; GFP signal change (wild-type ribosome), % (no concentration beside the values); hit rate 1.6% among 350,000;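 active = significant combined selectivity score with lowered wild-type GFP, culture density cut under 30%, mutant RFP and density less affected; inactive = any of these conditions unmet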
Cneo AK release: Cryptococcus neoformans lysis via adenylate kinase release; lysis activity, % at 15 µM; hit rate 0.2% among 360,000; C. neoformans lysis, adenylate kinase release luminescence, 4 h; normalised: neutral wells 0, clomiphene wells 100;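 active = mean lysis activity across replicates of at least 80%, whatever share of replicates individually reach that level; inactive = mean lysis activity below 80%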
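Test system: log-phase Cryptococcus neoformans yeast cells. Input: 5 × 10^6 yeast cells/mL. Medium: fresh YPD growth medium. Doses: single dose. Incubation: static 4 h at 37 °C with compound, 1 h detection. Measured by: luminescent adenylate kinase detection reagent. Read-out: signal increase indicating cell lysis. Benchmarks: Clomiphene.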
DENV2 CPE: protects cells from dengue virus 2 cytopathic effect; DENV2-infected cells, cytopathic effect rescue, plate reader; CPE inhibition, % at 9.99 µM; hit rate 1.7% among 350,000; in the data active = CPE inhibition above about 20%, passing the limit was not always enough; inconclusive = no clear call, values can overlap the other calls; tested in BHK-21 cells
Large screens that a line does not name were inactive; ! = a repeat was not active. Most compounds without a hit are left out; they make up all but 3.2% or so of the library.

CCCCCCCCOC(=O)C[N+](C)(C)C/C=C(/C)Cl	Ecoli rRNA inh -35
Oc1ccccc1C=NNC(=S)NC1CC2C=CC1C2 (stereo not drawn)	none (no result: PfHsp90 yeast 2)
Cc1ccc(S(=O)(=O)Nc2ccc3c(c2)C(=O)N([C@@H](C)CO)C[C@H](C)[C@@H](CN(C)C(=O)Nc2ccc(F)cc2)O3)cc1	none (no result: PfHsp90 yeast 2)
COc1ccc(Cc2c(-c3ccco3)nc3c(C)cc(Br)cn23)c(C)c1	DENV2 CPE 22.6 (no result: PfHsp90 yeast 2, Ecoli rRNA inh)
COCCNC(=O)[C@@H]1[C@@H](CO)[C@@H]2Cn3c(ccc(-c4cccc(F)c4)c3=O)[C@H]1N2C(=O)NC(C)C	none (no result: PfHsp90 yeast 2)
C/C=C/c1ccc([C@H]2[C@@H](CNS(C)(=O)=O)N(CC3CCCC3)[C@H]2CO)cc1	DENV2 CPE 51 (no result: PfHsp90 yeast 2)
O=C(c1cccs1)c1sccc1Cc1ccccc1	Ecoli rRNA inh -16
Cc1cc(NC(=O)COC(=O)c2ccccc2S(=O)(=O)N(C)c2ccccc2)no1	Ecoli rRNA inh -33 (no result: Cneo AK release)
CCOc1ccc(/C=C(\C(=O)O)c2ccc(S(=O)(=O)N3CCOCC3)s2)cc1OC	none (no result: S100A4 inh HTS, AF4-AF9 inh, Ecoli rRNA inh, DENV2 CPE)
CCCNC(=O)[C@H]1[C@H](CO)[C@H]2Cn3c(ccc(-c4ccccc4OC)c3=O)[C@H]2N1C(=O)CC	none (no result: PfHsp90 yeast 2)
COCC(=O)Nc1ccc2c(c1)OC[C@@H](C)N(C(=O)c1ccncc1)C[C@H](C)[C@@H](OC)CN(C)C2=O	none (no result: PfHsp90 yeast 2)
COc1ccccc1-c1cn(CC[C@H]2CC[C@H](NC(=O)NC(C)C)[C@@H](CO)O2)nn1	none (no result: PfHsp90 yeast 2)
CC(=O)Nc1ccccc1OCc1nnc(-c2ccc(Cl)cc2)o1	none (no result: PfHsp90 yeast 2)
CO[C@@H]1CN(C)C(=O)c2ccc(NC(C)=O)cc2OC[C@@H](C)N(S(C)(=O)=O)C[C@H]1C	DENV2 CPE 93.9 (no result: PfHsp90 yeast 2)
CC(=O)N1[C@H](C(=O)N2CCCCC2)[C@@H](CO)[C@@H]2Cn3c(ccc(-c4ccccc4)c3=O)[C@@H]21	DENV2 CPE 20.1 (no result: PfHsp90 yeast 2)
C[C@H]1CCCCO[C@@H](CN(C)Cc2ccc3c(c2)OCO3)[C@@H](C)CN([C@@H](C)CO)C(=O)c2cc(N(C)C)ccc2O1	none (no result: PfHsp90 yeast 2)
Cn1ncc(Cl)c1C(=O)N1CCN(c2ccc(F)cc2)CC1	DENV2 CPE 50
CO[C@@H]1CN(C)C(=O)c2ccc(NC(=O)C3CCC3)cc2OC[C@@H](C)N(Cc2ccccn2)C[C@H]1C	none (no result: PfHsp90 yeast 2, Cneo AK release)
CC(=O)N(C)C[C@H]1Oc2ncc(C3=CCCC3)cc2C(=O)N([C@H](C)CO)C[C@@H]1C	none (no result: PfHsp90 yeast 2)
COc1ccc2c(CC(=O)Nc3ccccc3N3CCOCC3)coc2c1	Ecoli rRNA inh -27.4
CN1c2ccc(C3=CCCCC3)cc2[C@H]2[C@H](CCN2C(=O)C2CC2)[C@@H]1CO	AF4-AF9 inh 69, DENV2 CPE 46 (no result: PfHsp90 yeast 2, Ecoli rRNA inh, Cneo AK release)
COCCCn1c(=O)c2sccc2n2c(CCCC(=O)N3CCN(c4ccccn4)CC3)nnc12	none
COc1ccc(CSCC(=O)N/N=C/c2ccccc2OCc2ccccc2)cc1	none (no result: S100A4 inh HTS, AF4-AF9 inh, Ecoli rRNA inh, DENV2 CPE)
CCC(=O)N1[C@H](CO)[C@@H](c2ccccc2)C12CN(Cc1ccccc1F)C2	none (no result: PfHsp90 yeast 2, Cneo AK release)
CCOC(=O)CN(C(=O)CSc1nnc(COc2ccc(OC)cc2)n1CC)c1ccccc1	Ecoli rRNA inh -27 (no result: DENV2 CPE)
C/C=C/c1cnc2c(c1)C(=O)N([C@@H](C)CO)C[C@H](C)[C@@H](CN(C)C(=O)C1CCCCC1)O2	none (no result: PfHsp90 yeast 2)
CC(C)(C)c1ccc(SC2=C[C@@]3(O)CC[C@@H](O)[C@@](Sc4ccc(C(C)(C)C)cc4)(C2=O)[C@H]3O)cc1	DENV2 CPE inconclusive (no result: PfHsp90 yeast 2, Cneo AK release)
N#C[C@H]1[C@@H](c2ccccc2C2=CCCC2)[C@@H](CO)N1C(=O)C1CCOCC1	DENV2 CPE 36 (no result: PfHsp90 yeast 2, Cneo AK release)
CCC(=O)N(C)C[C@H]1Oc2ncc(C#CC(C)(C)O)cc2C(=O)N([C@H](C)CO)C[C@@H]1C	none (no result: PfHsp90 yeast 2)
O=C(Nc1ccccc1F)N[C@@H]1CC[C@H](CCNC(=O)C2CCCC2)O[C@H]1CO	DENV2 CPE 26 (no result: PfHsp90 yeast 2)
CCCC#Cc1ccc([C@@H]2[C@H]3CN(C(=O)Nc4ccc(F)cc4)CC(=O)N3[C@H]2CO)cc1	DENV2 CPE 41.6 (no result: PfHsp90 yeast 2, Cneo AK release)
CC(C)C#Cc1ccc([C@@H]2[C@H](CO)N3CCCCN(CC4CC4)C[C@@H]23)cc1	DENV2 CPE 22 (no result: PfHsp90 yeast 2)
COC(=O)C[C@@H]1CC[C@H]2[C@@H](COc3ccc(NC(=O)c4cccc(F)c4)cc3C(=O)N2C)O1	none (no result: PfHsp90 yeast 2)
C[C@H](CO)N1C[C@H](C)[C@H](CN(C)C(=O)Nc2ccccc2)Oc2c(NC(=O)Nc3cccc4ccccc34)cccc2C1=O	none (no result: PfHsp90 yeast 2)
Cn1cc(CN2CCCC(C(=O)c3cc(F)ccc3F)C2)c2ccccc21 (stereo not drawn)	none (no result: Cneo AK release)
CN1c2ccc(C3=CCCCC3)cc2[C@@H]2[C@@H](CCN2C(=O)C2CC2)[C@H]1CO	S100A4 inh HTS 118 (no result: PfHsp90 yeast 2, Cneo AK release)
CCN(CC)c1ccc(/C=N/N2CCN(Cc3ccccc3Cl)CC2)cc1	AF4-AF9 inh 26
Nc1cnccc1C(=O)O	S100A4 inh HTS 80
Cc1ccc(S(=O)(=O)Nc2ccc3c(c2)C(=O)N([C@@H](C)CO)C[C@H](C)[C@@H](CN(C)S(=O)(=O)c2ccc(F)cc2)O3)cc1	none (no result: PfHsp90 yeast 2, Cneo AK release)
O=[N+]([O-])c1ccccc1N=Nc1ccc(O)cc1	none (no result: Cneo AK release)
COc1ccc(CN(C)C[C@@H]2Oc3ccc(NS(=O)(=O)c4ccc(F)cc4)cc3CC(=O)N([C@H](C)CO)C[C@@H]2C)cc1	DENV2 CPE 23 (no result: PfHsp90 yeast 2)
CCOc1ccc(NCC(=O)c2ccc(C)cc2)cc1	Ecoli rRNA inh -33 (no result: Cneo AK release)
CN(C)CC(=O)N1[C@H](C#N)[C@H](c2ccc(C#CC3CCCC3)cc2)[C@@H]1CO	DENV2 CPE 31.0 (no result: PfHsp90 yeast 2)
CC1=C(C(=O)OCc2ccccc2)C(c2cccnc2)c2c(n(C)c(=O)n(C)c2=O)N1 (stereo not drawn)	Ecoli rRNA inh -17!
O=C(C[C@H]1C=C[C@H](NC(=O)Nc2cccc(F)c2)[C@H](CO)O1)NCC1CC1	none (no result: PfHsp90 yeast 2)
Cc1cc(C(C)(C)C)ccc1NC(=O)CC(C)(C)CC(=O)O	AF4-AF9 inh 26
CC(=O)N1[C@@H](CO)[C@H](c2ccc(-c3ccccc3)cc2)[C@@H]1CNC(=O)C1CC1	Cneo AK release 95 (no result: S100A4 inh HTS, PfHsp90 yeast 2, AF4-AF9 inh)
C[C@@H]1CN([C@@H](C)CO)S(=O)(=O)c2ccc(/C=C/c3ccccc3)cc2O[C@H]1CN(C)C(=O)c1ccncc1	DENV2 CPE 41 (no result: PfHsp90 yeast 2)
COC(=O)C[C@H]1c2cc(C(F)(F)F)ccc2S(=O)(=O)N1Cc1ccc(OC)cc1	DENV2 CPE 20 (no result: PfHsp90 yeast 2)
CCOC(=O)c1cnc2ccc(OC)cc2c1NCc1ccccc1	none
COc1cc(CC(=O)Nc2ccccc2N2CCOCC2)cc(OC)c1OC	none (no result: Ecoli rRNA inh, Cneo AK release)
O=C(OCC(=O)c1c[nH]c2ccccc12)c1ccc([N+](=O)[O-])s1	PfHsp90 yeast 2 110

Source: PubChem BioAssay (Broad Institute)
